Consider 31 molecules from ChEMBL document CHEMBL1275336, “Identification of a novel pyrrole derivative endowed with antimycobacterial activity and protection index comparable to that of the current antitubercular drugs streptomycin and rifampin” (Bioorg Med Chem, 2010).

Each structure is given as a SMILES string. Values after ≈ are worked out from the molar mass of the structure shown. Where only a bound is given, the exact number is not on record here.

What is called MIC is the smallest concentration in the dilution series that meets the test's criterion for growth inhibition.

Assay [1] in a line: Protection index, ratio of CC50 for Mycobacterium tuberculosis infected mouse J774A1 cells to MIC for Mycobacterium tuberculosis H37Rv ATCC 27294. It counts as functional, J774.A1.
Assay [2] has as its system Mycobacterium tuberculosis. The assay is described as follows: Antimycobacterial activity against Mycobacterium tuberculosis CIP 103471 after 3 to 28 days by twofold dilution method. It is filed as functional. The procedure, abridged:
(§1)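 Twofold agar dilution in Middlebrook 7H11 with 10% OADC; plates held at 37 °C for 3 or 28 days. MIC is the lowest concentration giving complete inhibition of visible mycobacterial growth. Rifampin, streptomycin and BM521 served as references.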

Assay [3] concerns Mycobacterium tuberculosis. The experiment in a line: Antimycobacterial activity against Mycobacterium tuberculosis H37Rv ATCC 27294 after 3 to 28 days by twofold dilution method. It counts as functional. The procedure, abridged:
as §1

Assay [4] deals with Mycobacterium tuberculosis. The assay is described as follows: Antimycobacterial activity against Mycobacterium tuberculosis H37Rv ATCC 27294 infected in mouse J774A1 cells assessed as reduction of bacterial growth at 0.125 ug/ml after 6 days relative to untreated control. More on the design: scale not given: the % may be the effect or the level left. It is filed as functional, J774.A1.

The test system of assay [5] is Mycobacterium tuberculosis. The assay is described as follows: Antimycobacterial activity against Mycobacterium tuberculosis H37Rv ATCC 27294 infected in mouse J774A1 cells assessed as reduction of bacterial growth at 0.25 ug/ml after 6 days relative to untreated control. It is filed as functional, J774.A1. More on the design: scale not given: the % may be the effect or the level left.

For assay [6], the system named is Mycobacterium tuberculosis. The experiment in a line: Antimycobacterial activity against Mycobacterium tuberculosis H37Rv ATCC 27294 infected in mouse J774A1 cells assessed as reduction of bacterial growth at 1 ug/ml after 6 days relative to untreated control. It is filed as functional, J774.A1. More on the design: scale not given: the % may be the effect or the level left.

The subject of assay [7] is Mycobacterium tuberculosis. The experiment in a line: Antimycobacterial activity against Mycobacterium tuberculosis H37Rv ATCC 27294 infected in mouse J774A1 cells assessed as reduction of bacterial growth at 0.5 ug/ml after 6 days relative to untreated control. It counts as functional, J774.A1. Further details: scale not given: the % may be the effect or the level left.

Take `COc1ccc(-c2cc(CN3CCSCC3)c(C)n2-c2ccc(C)cc2)cc1`: in assay [1], the PI came to 46.2. For the same molecule, the MIC was found to be 0.5 µg/mL (≈ 1.27 µM) in assay [2] and 0.25 µg/mL (≈ 0.637 µM) in assay [3].
The like results for `CSc1ccc(-n2c(-c3ccc(F)cc3)cc(CN3CCSCC3)c2C)cc1` were, in that order, more than 128, 1 µg/mL (≈ 2.42 µM) and 1 µg/mL (≈ 2.42 µM).
The like results for `COc1ccc(-n2c(-c3ccc(C)cc3)cc(CN3CCSCC3)c2C)cc1` were, in that order, 6.57, 1 µg/mL (≈ 2.55 µM) and 2 µg/mL (≈ 5.09 µM).
The like results for `CCc1ccc(-c2cc(CN3CCSCC3)c(C)n2-c2ccc(OC)cc2)cc1` were, in that order, 36.06, 0.5 µg/mL (≈ 1.23 µM) and 0.5 µg/mL (≈ 1.23 µM).
Turning to `CCc1ccc(-n2c(-c3ccc(OC)cc3)cc(CN3CCSCC3)c2C)cc1`, the PI in assay [1] turned out to be 63.04. The MIC in assay [2] turned out to be 0.5 µg/mL (≈ 1.23 µM); in assay [3] it was 0.25 µg/mL (≈ 0.615 µM).
The like results for `CCCc1ccc(-c2cc(CN3CCSCC3)c(C)n2-c2ccc(OC)cc2)cc1` were, in that order, more than 512, 0.5 µg/mL (≈ 1.19 µM) and 0.25 µg/mL (≈ 0.594 µM).
`CCCc1ccc(-n2c(-c3ccc(OC)cc3)cc(CN3CCSCC3)c2C)cc1`: in assay [1], the PI stood at 49.12. Further, the minimal inhibitory concentration (MIC) in assay [2] and in assay [3] was 0.25 µg/mL (≈ 0.594 µM) each time.
Turning to `COc1ccc(-n2c(-c3ccc(C(C)C)cc3)cc(CN3CCSCC3)c2C)cc1`, the PI in assay [1] was determined as 9.76. Besides, the MIC in assay [2] and in assay [3] was 0.5 µg/mL (≈ 1.19 µM) throughout.
As to `COc1ccc(-c2cc(CN3CCSCC3)c(C)n2-c2ccc(C(C)C)cc2)cc1`, the PI in assay [1] is 40.88. The minimum inhibitory concentration (MIC) in assay [2] and in assay [3] was 0.25 µg/mL (≈ 0.594 µM) throughout.
In the case of `CSc1ccc(-n2c(-c3ccc(C)cc3)cc(CN3CCSCC3)c2C)cc1`, the PI in assay [1] is listed as 69.06. The MIC in assay [2] and in assay [3] was 1 µg/mL (≈ 2.45 µM) in each case.
`CSc1ccc(-c2cc(CN3CCSCC3)c(C)n2-c2ccc(C)cc2)cc1`: in assay [1], the PI is listed as 73.6. The minimum inhibitory concentration (MIC) in assay [2] and in assay [3] was 0.25 µg/mL (≈ 0.612 µM) each time.
On to `CCc1ccc(-c2cc(CN3CCSCC3)c(C)n2-c2ccc(SC)cc2)cc1`, for which the PI in assay [1] was 102.96. The minimum inhibitory concentration (MIC) was 1 µg/mL (≈ 2.37 µM) in assay [2] and 0.25 µg/mL (≈ 0.591 µM) in assay [3].
The like results for `CCc1ccc(-n2c(-c3ccc(SC)cc3)cc(CN3CCSCC3)c2C)cc1` were, in that order, 68.72, 0.25 µg/mL (≈ 0.591 µM) and 0.25 µg/mL (≈ 0.591 µM).
The like results for `CCCc1ccc(-c2cc(CN3CCSCC3)c(C)n2-c2ccc(SC)cc2)cc1` were, in that order, 359.68, 0.5 µg/mL (≈ 1.14 µM) and 0.25 µg/mL (≈ 0.572 µM).
The like results for `CCCc1ccc(-n2c(-c3ccc(SC)cc3)cc(CN3CCSCC3)c2C)cc1` were, in that order, 202, 0.5 µg/mL (≈ 1.14 µM) and 0.125 µg/mL (≈ 0.286 µM).
`CSc1ccc(-n2c(-c3ccc(C(C)C)cc3)cc(CN3CCSCC3)c2C)cc1`: the PI in assay [1] was determined as 229.9. Moreover, the MIC in assay [2] and in assay [3] was 0.5 µg/mL (≈ 1.14 µM) each time.
Take `CSc1ccc(-c2cc(CN3CCSCC3)c(C)n2-c2ccc(C(C)C)cc2)cc1`: the PI in assay [1] was determined as 286.24. The minimal inhibitory concentration (MIC) was determined as 0.5 µg/mL (≈ 1.14 µM) in assay [2] and 0.125 µg/mL (≈ 0.286 µM) in assay [3].
As for `Cc1c(CN2CCSCC2)cc(-c2ccccc2C(F)(F)F)n1-c1ccc(F)cc1`, the MIC in assay [3] was more than 16 µg/mL.
Turning to `Cc1c(CN2CCSCC2)cc(-c2ccc(F)cc2)n1-c1ccccc1C(F)(F)F`, the PI in assay [1] was found to be 0.65. This molecule showed an MIC in assay [3] of 4 µg/mL (≈ 9.21 µM).
The like results for `Cc1c(CN2CCSCC2)cc(-c2ccc(C(F)(F)F)cc2)n1-c1ccc(F)cc1` were, in that order, 8.46 and 1 µg/mL (≈ 2.3 µM).
The like results for `Cc1c(CN2CCSCC2)cc(-c2ccc(F)cc2)n1-c1ccc(C(F)(F)F)cc1` were, in that order, 0.29 and 8 µg/mL (≈ 18.4 µM).
In turn, `COc1ccccc1-c1cc(CN2CCSCC2)c(C)n1-c1ccc(F)cc1` gave an MIC in assay [3] of more than 16 µg/mL.
The same measure, in the same setting: with `COc1ccccc1-n1c(-c2ccc(F)cc2)cc(CN2CCSCC2)c1C` the figure was more than 16 µg/mL.
Consider `COc1ccc(-c2cc(CN3CCSCC3)c(C)n2-c2ccc(F)cc2)cc1`, for which the PI in assay [1] was more than 480. This molecule showed a minimum inhibitory concentration (MIC) in assay [3] of 0.25 µg/mL (≈ 0.63 µM).
The corresponding values for `COc1ccc(-n2c(-c3ccc(F)cc3)cc(CN3CCSCC3)c2C)cc1` are 5.32 and 4 µg/mL (≈ 10.1 µM).
With `CSc1ccccc1-c1cc(CN2CCSCC2)c(C)n1-c1ccc(F)cc1`, in assay [1], the PI came out at 1.39. Also, the MIC in assay [2] and in assay [3] was 16 µg/mL (≈ 38.8 µM) throughout.
As to `CSc1ccccc1-n1c(-c2ccc(F)cc2)cc(CN2CCSCC2)c1C`, the PI in assay [1] was 4.2. Besides, the MIC in assay [2] and in assay [3] was 8 µg/mL (≈ 19.4 µM) throughout.
Consider `CSc1ccc(-c2cc(CN3CCSCC3)c(C)n2-c2ccc(F)cc2)cc1`, for which the PI in assay [1] was more than 1000. The Activity in assay [4] was determined as 96.12%; in assay [5] it was 99.02%; in assay [6] it was 99.81%; in assay [7] it was 99.72%. The values for the minimal inhibitory concentration (MIC) in assay [2] and in assay [3] were less than 0.125 µg/mL and 0.125 µg/mL (≈ 0.303 µM), respectively.
In the case of `Cc1ccc(-c2cc(CN3CCSCC3)c(C)n2-c2ccc(F)cc2)cc1`, the PI in assay [1] amounted to 272.16. Besides, the minimal inhibitory concentration (MIC) came to 0.125 µg/mL (≈ 0.328 µM) in assay [2] and 0.25 µg/mL (≈ 0.657 µM) in assay [3].
Regarding `CO[C@H]1/C=C/O[C@@]2(C)Oc3c(C)c(O)c4c(O)c(c(/C=N/N5CCN(C)CC5)c(O)c4c3C2=O)NC(=O)/C(C)=C\C=C\[C@H](C)[C@H](O)[C@@H](C)[C@@H](O)[C@@H](C)[C@H](OC(C)=O)[C@@H]1C` [RIFAMPIN], the PI in assay [1] stood at 828.12. In addition, the Activity turned out to be 96.59% in assay [4], 99.83% in assay [5], 99.97% in assay [6] and 99.93% in assay [7]. Further, the MIC in assay [2] and in assay [3] was 0.25 µg/mL (≈ 0.304 µM) each time.
As for `CN[C@@H]1[C@H](O[C@H]2[C@H](O[C@H]3[C@H](O)[C@@H](O)[C@H](N=C(N)N)[C@@H](O)[C@@H]3N=C(N)N)O[C@@H](C)[C@]2(O)C=O)O[C@@H](CO)[C@H](O)[C@H]1O` [STREPTOMYCIN], in assay [1], the PI is more than 2000. Moreover, the MIC in assay [2] and in assay [3] was 0.5 µg/mL (≈ 0.86 µM) throughout.
